Measured values reported in ChEMBL document CHEMBL1122937, “[(Aminomethyl)arloxy]acetic acid esters. A new class of high-ceiling diuretics. 3. Variation in the bridge between the aromatic rings to complete mapping of the receptor” (J Med Chem, 1985).
Activity calls are given as the source filed them. No cut-off for these calls is given here.

Assays:
Rattus norvegicus [1] = assay: Natriuretic potency expressed as oral dose necessary to produce an excretion of 2 mequiv of Na+/kg in the rat urine during the 4 hr period after dosing; Inactive; type: functional, organism-based
In short: (§1)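 Rats were dosed orally in dose–response experiments. Urine volume, Na+, K+ and Cl- were measured. ED2 is the oral dose in mg/kg giving excretion of 2 mequiv Na+/kg in urine over the 4 h after dosing.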

[2] = pKa value was evaluated; type: physicochemical
In short: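 UV absorption spectra were recorded in a buffer series spanning the pH range from fully protonated to fully deprotonated phenolic OH. Absorbance vs pH curves were fit by nonlinear regression, solving for the extinction coefficients of both forms and the pKa. For the amine pKa the buffers were extended to pH 12.0.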

[3] = Distribution coefficient in octanol-pH 7.0 phosphate buffer was measured at room temperature; type: physicochemical
Rattus norvegicus [4] = assay: Natriuretic potency expressed as oral dose necessary to produce an excretion of 2 mequiv of Na+/kg in the rat urine during the 4 hr period after dosing; type: functional; in short: as §1
Rattus norvegicus [5] = assay: Natriuretic potency expressed as oral dose necessary to produce an excretion of 2 mequiv of Na+/kg in the rat urine during the 4 h period after dosing; Inactive.; type: functional, organism-based; in short: as §1

SMILES	ED2 (Rattus norvegicus [1])	pKa [2]	logD [3]	ED2 (Rattus norvegicus [4]) [mg/kg]	ED2 (Rattus norvegicus [5])
CCOC(=O)COc1ccc(COc2ccc(O)c(CN)c2)c(Cl)c1Cl	inactive	–	–	–	–
CCOC(=O)COc1ccc(C(=O)c2ccc(O)c(CN)c2)cc1	–	7.34	0.3	–	–
CCOC(=O)COc1ccc(C(=O)C(=O)c2ccc(O)c(CN)c2)c(Cl)c1Cl	inactive	–	–	–	–
CCOC(=O)COc1ccc(Cc2ccc(O)c(CN)c2)c(Cl)c1Cl.Cl	–	8.73	1.66	7.5	–
CCOC(=O)COc1ccc(-c2ccc(O)c(CN)c2)c(Cl)c1Cl	inactive	–	–	–	–
COC(=O)COc1ccc([S+]([O-])c2ccc(O)c(CN)c2)c(Cl)c1Cl.Cl (stereo unspecified)	–	–	–	16.3	–
CCOC(=O)COc1ccc2c(-c3ccc(O)c(CN)c3)noc2c1Cl.Cl	–	–	–	35	–
CCOC(=O)COc1ccc(Oc2ccc(O)c(CN)c2)c(Cl)c1Cl.Cl	–	8.55	1.82	0.8	–
CCOC(=O)COc1ccc(S(=O)(=O)c2ccc(O)c(CN)c2)c(Cl)c1Cl	–	6.67	1.25	–	inactive
CCOC(=O)COc1ccc(Sc2ccc(O)c(CN)c2)c(Cl)c1Cl.Cl	–	–	–	1	–
CCOC(=O)COc1ccc(C(=O)Nc2ccc(O)c(CN)c2)c(Cl)c1Cl	inactive	–	–	–	–
CCOC(=O)COc1ccc(C(=O)c2ccc(O)c(CN)c2)c(Cl)c1Cl.Cl	–	6.38	1.41	2.5	–
